B1: tRNA (parent)
chain: GUUCCGUUGGCGUAAUGGUAACGCGUCUCCCUCCUAAGGAGAAGACUGCGGGUUCGAGUCCCGUACGGAACG

This sample holds only a part of the variants without activity.

The variants in this data set derive from B1. The data set can be described thus: yeast fitness relative to wild type (ratio to wild type); higher = fitter; tRNA-Arg(CCU), competitive growth, 37 C, YPD. Summed up:
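Amplicons of the tRNA-Arg(CCU) gene were sequenced, 100-nucleotide paired-end, from the start population and from each end population of a pooled yeast competition. The competition, in six parallel replicates, lasted 24 hours in YPD at 37°C. Fitness relative to wild type was calculated from changes in genotype frequencies. Genotypes had to have ≥ 100 starting reads, and estimates < 0.5 were set to 0.5.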
For the variant U3G G6A U8C, the yeast fitness is at most 0.5.
As for C4A G39C G41C G56C, the yeast fitness was at most 0.5.
C4A C11G C31U G38C G52A C66G: the yeast fitness worked out at 0.649.
Then C4A A21U, with 0.676.
In the case of U3C C31A it was 0.845.
Then U3G A15G C34A A70G, with 0.555; and U3C C61U G67A, with 0.567.
Take C4A G9A C22A C27G U54A: the yeast fitness was at most 0.5.
As to C4A G17A C62A, the yeast fitness is at most 0.5.
Then C4A C22U A40G A43U C46G C49G C62U, with 0.527; and U3C G48A, with 0.952; and U3C G48C, with 0.817.
Then U3C G12A G50A, with 0.662; and U3C U26C A42U C60G G67A, with at most 0.5.
In the case of U3C C29G G44C C49G A57C it was at most 0.5.
As to U3C G23C C30A G38C, the yeast fitness is at most 0.5.
Turning to C4A G23A U28A G48A A70C, the yeast fitness is at most 0.5.
Consider C4A C27U U28G C33G A36G, for which the yeast fitness came out at 0.533.
In the case of C4A G6A C30A A65G it was at most 0.5; in that of C4A A42U A69U, 0.625.
Regarding U3C G18A U53A U54G G67U, the yeast fitness was at most 0.5.
In the case of U3C G25C C49U it was 0.758; in that of C4A G6A A21C C24U A43G, at most 0.5.
In the case of C4A C11U A21U G23A it was at most 0.5; in that of C4A G18C A43C C62G A65C C66A, at most 0.5.
Consider C4A G6A G67U, for which the yeast fitness was at most 0.5.
U3G G51A C66U: the yeast fitness is at most 0.5.
In the case of U3G A37U G63A C66U it was at most 0.5; in that of C4A C11U U32A G38C U47A U53G, 0.56; in that of U3C C34A G44C C46U G51A, at most 0.5.
Take U3G G17C G18C C22A C60A C66U: the yeast fitness was at most 0.5.
For U3G U13G C30A C31A, the yeast fitness was at most 0.5.
Turning to C4A G10A C31A, the yeast fitness is at most 0.5.
As to U3G U13C A14U C61G C62U, the yeast fitness was at most 0.5.
In the case of C4A C11G C34U it was at most 0.5; in that of U3G C49G G56A, at most 0.5; in that of C4A G9C C30A G39A C61G, at most 0.5.
In the case of U3C G48A G67C it was 0.653.
For U3C U26C, the yeast fitness is 0.886.
With C4A G17A C27G G63A, the yeast fitness was at most 0.5.
In the case of C4A A14G A36U A57U it was 0.953.
On to C4A C5U C22U C34A C61G, for which the yeast fitness was at most 0.5.
Then C4A A20C A42U C66U, with at most 0.5; and U3C U8A A15C, with at most 0.5; and C4A A20U A43U A57C, with at most 0.5.
Take U3C U13A: the yeast fitness is 0.983.
Take U3C U13G: the yeast fitness worked out at 1.04.
For the variant C4A A15C C66U, the yeast fitness was at most 0.5.
In the case of U3G C55U it was 0.784.
In the case of C4A C24U U47G, the yeast fitness was at most 0.5.
Turning to U3G A36G G52A C66A A69U, the yeast fitness was at most 0.5.
Then C4A C5G C22U, with at most 0.5; and U3G U16C G39C A45C C49G C62G, with at most 0.5; and C4A C5G A57U G68U, with 0.575.
In the case of C4A C5U G39C A42C it was at most 0.5; in that of U3G U32C, 0.86.
In the case of U3C G41A A65C, the yeast fitness was determined as 0.51.
Then C4A A15G C62U, with 0.594; and U3C U59C A65C A69G, with 0.593; and U3G A45G A69U, with 0.763.
Regarding C4A C27G C46U, the yeast fitness is 0.636.
Then U3G C4U C30U C33G C55U G68U, with at most 0.5.
In the case of C4A A14G G17A C60G it was at most 0.5.
As for U3C G17C A40G C61U, the yeast fitness was at most 0.5.
In the case of U3C G9A C61U it was 0.827; in that of U3G A45G U54C, 0.678.
For U3C G17C C22A C24G U28C C33A, the yeast fitness is at most 0.5.
In the case of C4A C31U G44A A45U it was 0.574; in that of U3G U28C C62U, 0.638.
For C4A C5A C11G A15U U19C A21U, the yeast fitness was at most 0.5.
In the case of C4A C61A G67A, the yeast fitness was at most 0.5.
Then U3G G48A U53G, with at most 0.5; and C4A G25C C61A, with 0.694.
In the case of U3G A14C C24G A36G it was at most 0.5; in that of C4A A14C U19A, at most 0.5.
For the variant U3C U19A A57G, the yeast fitness was 0.624.
Then U3C U19A C22U G63A, with at most 0.5; and U3C C62U, with 0.904; and U3C C30U, with 0.879.
For the variant C4A C33A C60A, the yeast fitness is at most 0.5.
With C4A C46U G68A, the yeast fitness is 0.887.
Consider C4A A45C G52A G67U, for which the yeast fitness worked out at 0.577.
For U3G C5G G10A C30G C31G C49A C60U G67A, the yeast fitness is at most 0.5.
In the case of U3G C11G A15C C60U it was at most 0.5.
In the case of U3C U19A U28A C60G, the yeast fitness was at most 0.5.
In the case of U3C C31U A42G U54A it was at most 0.5; in that of U3C C66A, 0.711.
Turning to U3C C66U, the yeast fitness turned out to be 0.904.
In the case of C4A A15G G17A C33U G39C C55A G67C, the yeast fitness was at most 0.5.
For C4A A20U U28A C31U C55G A57C, the yeast fitness was at most 0.5.
In the case of C4A C5A C22A U28G C33G A57G it was at most 0.5.
With C4A C30A, the yeast fitness came to 0.837.
As to C4A C30G, the yeast fitness was 0.661.
C4A G23A U28A: the yeast fitness is at most 0.5.
With U3G A43U C62U, the yeast fitness is 0.727.
Then C4A A37U C55U, with 0.585.
Then U3C G50A, with 0.961; and U3G A20C A43U C55A A65U A70G, with at most 0.5; and C4A C30A A40G G48A, with at most 0.5.
With U3G G44A G67C, the yeast fitness is at most 0.5.
For U3C C27G A45C, the yeast fitness was at most 0.5.
For the variant U3C C34G A40C A43U, the yeast fitness is at most 0.5.
Then C4A A14U A20C U28G G67A A70G, with at most 0.5; and U3C C27U C33U C61A, with at most 0.5; and U3C U13C C24U G52A G68U, with at most 0.5.
U3C U28C: the yeast fitness came out at 1.08.
Then U3C G9A A15U C30A A42G, with 0.506; and U3C U47A U53C, with at most 0.5; and U3G G51A, with 0.701.
In the case of C4A C11U C34G C62A it was 0.748; in that of C4A C11U A45U C66U, at most 0.5; in that of C4A C11A C33G, 0.544.
For C4A C24U C46U C55A C66U, the yeast fitness was at most 0.5.
Then U3C U7G A14C C31A, with 0.788; and U3C G25U U64G, with at most 0.5.
As for U3C G9A U13G U26C, the yeast fitness was at most 0.5.
In the case of U3C C27U G50A it was 0.648.
Then C4A A14U C34G A65U, with at most 0.5; and C4A C11G, with 0.769; and U3C G56A U59C, with 0.768.
Then C4A G17U C46A, with 0.645; and U3G A14G, with 0.907.
For the variant C4A C24A G51C, the yeast fitness worked out at 0.595.
For U3G U8A C31A G52A, the yeast fitness is at most 0.5.
As to U3C C31U A70U, the yeast fitness turned out to be 0.865.
With C4A A43C G51A G56C, the yeast fitness amounted to 0.516.
In the case of U3C C31A C49A it was at most 0.5; in that of C4A C11U U32A G38C C55U G58A G67A, at most 0.5.
C4A C33U: the yeast fitness was 0.754.
On to U3C G9C C11U C30G A43C U59A G67C A69C, for which the yeast fitness is at most 0.5.
Then U3G C4G A70C, with at most 0.5; and C4A G41A A42C G50C A70G, with at most 0.5; and U3C G17A, with 0.831.
In the case of C4A G6A G68A it was at most 0.5; in that of C4A A20C C27U, 0.636.
Then U3G C5G A20C, with at most 0.5; and U3G C11A G23C G52C, with at most 0.5.
For the variant U3C C27G U28A, the yeast fitness is at most 0.5.
For the variant C4A C5U C22U C34A C62G, the yeast fitness was at most 0.5.
For C4A G17C, the yeast fitness turned out to be 0.629.
On to C4A A14G U26A, for which the yeast fitness was at most 0.5.
Regarding U3G C66U, the yeast fitness was found to be 0.699.
As for C4A C29G G50A, the yeast fitness was at most 0.5.
Take U3C C31A C49G A70C: the yeast fitness was at most 0.5.
On to C4A G12C, for which the yeast fitness amounted to 0.679.
With C4A C22G C29U U35C, the yeast fitness is at most 0.5.
Then C4A C22G G51C A65C, with 0.731; and C4A C29U G67A A70U, with at most 0.5; and C4A A15G G17A, with 0.724.
Turning to U3C U16G G18A A43C U53A, the yeast fitness is at most 0.5.
In the case of C4A C31G C46U it was 0.677; in that of U3C U8C C30G U35C A42G C49U G56A G58A A70C, at most 0.5.
With U3G U7C G18A C30G G41U C49G, the yeast fitness is at most 0.5.
On to U3G A21C G67U, for which the yeast fitness is at most 0.5.
In the case of U3C C49A it was 0.599; in that of U3C U7A G25A A42U U64A, at most 0.5; in that of U3C G25A A65C, 0.732.
Then U3G C4A A40U C66A A69C, with at most 0.5; and C4A C66A, with 0.569.
For C4A A20G, the yeast fitness stood at 0.859.
Take C4A A36G C55A C61U: the yeast fitness is at most 0.5.
Regarding U3G C29A U53A, the yeast fitness was at most 0.5.
In the case of C4A C27U U28G C33G A36G G50C C66U it was at most 0.5; in that of C4A C27A C62A, at most 0.5; in that of U3G C30G A40C C46U, 0.57.
Regarding U3C C31U A57G, the yeast fitness worked out at 0.778.
As to C4A C27G C31G, the yeast fitness was at most 0.5.

These data come from the RNAGym collection of RNA variant scans (doi:10.1126/science.aae0568).
